Measurements: ChEMBL document CHEMBL3091291, “Synthesis and pharmacological characterization of benzenesulfonamides as dual species inhibitors of human and murine mPGES-1” (Bioorg Med Chem, 2013)

Tests used:
[1] = biological target: T1, Prostaglandin G/H synthase 2 (Homo sapiens) (UniProt P35354); assay: Inhibition of LPS-stimulated COX2 in human whole blood assessed as reduction in PGE2 production by measuring remaining activity at 100 uM preincubated for 15 mins followed by LPS addition measured after 24 hrs by LC-MS/MS analysis
T1 sequence (whole entry): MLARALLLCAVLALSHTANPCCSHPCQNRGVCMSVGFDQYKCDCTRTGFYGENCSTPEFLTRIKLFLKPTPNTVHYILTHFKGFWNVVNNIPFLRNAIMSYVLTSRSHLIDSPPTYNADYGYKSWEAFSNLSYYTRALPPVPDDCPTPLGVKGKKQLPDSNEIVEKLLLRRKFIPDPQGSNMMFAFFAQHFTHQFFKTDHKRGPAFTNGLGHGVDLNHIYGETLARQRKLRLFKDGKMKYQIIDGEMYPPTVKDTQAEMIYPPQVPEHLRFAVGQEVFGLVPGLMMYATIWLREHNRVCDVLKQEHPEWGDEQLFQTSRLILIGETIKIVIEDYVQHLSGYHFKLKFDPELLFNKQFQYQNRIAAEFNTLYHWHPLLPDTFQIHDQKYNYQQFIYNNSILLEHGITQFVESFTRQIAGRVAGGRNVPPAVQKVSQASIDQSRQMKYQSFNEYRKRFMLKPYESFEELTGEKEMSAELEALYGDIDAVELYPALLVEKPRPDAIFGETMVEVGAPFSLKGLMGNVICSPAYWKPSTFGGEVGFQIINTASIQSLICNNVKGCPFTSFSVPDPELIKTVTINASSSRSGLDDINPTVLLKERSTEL
In short: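 Heparinized human whole blood (500 µL) mixed with compound in DMSO, with acetylsalicylic acid added to block COX-1, held 15 min at 37 °C, then stimulated with LPS in autologous plasma to induce COX-2/mPGES-1. After 24 h at 37 °C, samples chilled 5 min on ice; plasma collected, prostaglandins extracted and measured by LC–MS/MS. Remaining activity given relative to vehicle control.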

[2] = biological target: T1, Prostaglandin G/H synthase 2 (Homo sapiens); assay: Inhibition of recombinant human COX2 using […] at 10 uM by LC-MS/MS analysis
In short: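 Ovine COX-1 and recombinant human COX-2 tested directly with a commercial COX inhibitor screening kit, following the manufacturer's protocol. COX-derived PGH₂ reduced with SnCl₂; the resulting PGE₂, PGD₂ and PGF₂a diluted in MeOH, spiked with deuterated internal standards and quantified by SPE and LC–MS/MS.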

`O=C(O)c1ccc(S(=O)(=O)N(Cc2ccccc2)c2ccc(Oc3ccccc3)cc2)cc1` gave an Activity [1] of 66.8% and an inhibition [2] of less than 0%.
Work on `O=C(O)c1ccc(S(=O)(=O)N(Cc2ccccc2)Cc2ccc(Nc3ccccc3)cc2)cc1` yielded an Activity [1] of 61.2% and an inhibition [2] of 12.9%.
In the case of `COc1ccc(CN(Cc2ccccc2)S(=O)(=O)c2ccc(C(=O)O)cc2)cc1`, the Activity [1] is reported as 74.4% and the inhibition [2] is reported as less than 0%.
For `O=C(O)c1ccc(S(=O)(=O)N(Cc2ccccc2)Cc2ccc(Oc3ccccc3)cc2)cc1`, the Activity [1] was 88.7% and the inhibition [2] was 3.1%.
With `COc1ccc(CN(CC2CCCCC2)S(=O)(=O)c2ccc(C(=O)O)cc2)cc1` the Activity [1] was 39% and the inhibition [2] was 18.5%.
